In article PMC8395708 (JACS Au, 2021):

Legend:
[1] = type: in vivo, C57BL/6JNarl mice; details: mice, oral gavage 13.25 mg/kg
[2] = biological target: bovine serum albumin (BSA) (Bos taurus, UniProt P02769); experiment: Reaction of DNIC-1 with bovine serum albumin; type: binding; details: PBS pH 7.4, 37 °C, EPR
[3] = Effect of BSA or L-cysteine on degradation of DNIC-1 in PBS; type: physicochemical
Procedure, shortened: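 UV-vis stability: 25 μM test compound with 10 mg/mL BSA in PBS pH 7.4 at 37 °C under air. […] The same design was used with 150 μM L-cysteine instead of BSA, and with BSA under anaerobic conditions. Three independent experiments.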

[4] = NO release, Nitrate/Nitrite Colorimetric Assay; type: physicochemical; details: degradation of BSA-bound DNIC, PBS pH 7.4
Procedure, shortened: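 25 μM test compound was left to degrade under air for 2 d in 50 mM phosphate pH 7.4, SIF or SGFsp, or with BSA in PBS pH 7.4. For nitrate/nitrite, 10 μL sample was diluted in kit buffer with enzyme cofactor and nitrate reductase for 1 h at room temperature. NO equivalents were calculated from 0–35 μM nitrite/nitrate standard curves.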

bovine serum albumin (BSA), sequence (P02769 25-607): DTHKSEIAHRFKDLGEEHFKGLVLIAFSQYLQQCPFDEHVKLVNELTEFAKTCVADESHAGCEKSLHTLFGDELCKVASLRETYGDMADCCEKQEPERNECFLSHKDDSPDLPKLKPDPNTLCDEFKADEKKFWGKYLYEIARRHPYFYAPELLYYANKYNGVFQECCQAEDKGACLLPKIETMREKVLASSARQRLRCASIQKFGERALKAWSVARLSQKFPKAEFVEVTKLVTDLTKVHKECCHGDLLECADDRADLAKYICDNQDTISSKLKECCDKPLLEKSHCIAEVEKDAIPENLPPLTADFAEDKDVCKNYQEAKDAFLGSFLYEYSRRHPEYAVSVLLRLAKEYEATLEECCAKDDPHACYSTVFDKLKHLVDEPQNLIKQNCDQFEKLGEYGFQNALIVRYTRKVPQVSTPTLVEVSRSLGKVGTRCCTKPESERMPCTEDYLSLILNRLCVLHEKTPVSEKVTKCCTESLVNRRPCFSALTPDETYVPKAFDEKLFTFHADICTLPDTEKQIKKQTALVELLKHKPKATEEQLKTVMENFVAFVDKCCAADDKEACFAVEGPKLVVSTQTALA

Substance: [(NO)2Fe(SR)(mucin)] (R = CH2CH2OH) [mucin-bound DNIC]
- half-life in the small intestine [1]: 3.0 ± 0.6 h

Substance: [(NO)2Fe(SR)(BSA)] (R = CH2CH2OH) [BSA-bound DNIC]
- reaction time to plateau of BSA-bound DNIC formation [2]: 15 min
- half-life of BSA-bound DNIC (UV-vis decay at 384 and 565 nm) ([3]; 25 μM DNIC-1 + 10 mg/mL BSA, PBS pH 7.4, aerobic, 37 °C): 3.5 ± 0.3 h
- half-life of BSA-bound DNIC (decay of EPR signal) ([3]; 25 μM DNIC-1 + 50 mg/mL BSA, PBS pH 7.4, aerobic, 37 °C, EPR): 3.5 ± 0.2 h
- stability under anaerobic condition ([3]; 10 mg/mL BSA, PBS pH 7.4, 37 °C, 24 h, anaerobic): No change of the UV–vis spectra
- released nitric oxide [4]: ~1.4 equiv
